Results taken from publication PMC6030392 (Neoplasia (New York, N.Y.), 2018).
Like-named read-outs stand apart in the source and are kept apart here. Marks after values point to notes of the source that are not given here. One block for each molecule: values may come before it.

Key:
[1] = cited from earlier work
[2] = cited from earlier work; remark: listed apart in the source
[3] = biological target: T1, Bcrp1 (Mus musculus, UniProt Q7TMS5); experiment: In vitro Transwell transport, MDCKII parent versus Bcrp1 transduced subline; assay type: in vitro ADME
T1 sequence (Q7TMS5 1-657): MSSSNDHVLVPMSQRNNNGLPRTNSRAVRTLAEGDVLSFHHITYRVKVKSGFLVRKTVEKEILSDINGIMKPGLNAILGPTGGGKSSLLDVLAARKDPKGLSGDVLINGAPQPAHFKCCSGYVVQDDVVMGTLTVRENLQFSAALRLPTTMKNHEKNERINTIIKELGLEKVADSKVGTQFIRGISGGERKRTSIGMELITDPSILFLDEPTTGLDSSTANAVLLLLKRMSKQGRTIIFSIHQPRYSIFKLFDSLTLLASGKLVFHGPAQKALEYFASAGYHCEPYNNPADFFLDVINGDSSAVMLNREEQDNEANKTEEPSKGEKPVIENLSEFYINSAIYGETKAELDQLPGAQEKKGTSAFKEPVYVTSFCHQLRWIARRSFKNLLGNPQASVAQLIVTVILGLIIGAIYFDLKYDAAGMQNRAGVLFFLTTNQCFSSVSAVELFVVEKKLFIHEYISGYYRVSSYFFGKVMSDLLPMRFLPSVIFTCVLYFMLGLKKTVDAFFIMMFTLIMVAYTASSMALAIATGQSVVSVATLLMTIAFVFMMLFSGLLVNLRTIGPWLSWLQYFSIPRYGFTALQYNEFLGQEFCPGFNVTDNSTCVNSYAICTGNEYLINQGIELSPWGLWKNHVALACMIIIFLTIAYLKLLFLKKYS
Outline: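 MDCKII parent and Bcrp1-transduced cells were grown 3 days on 3.0 μm polycarbonate Transwell filters (1 × 10⁶ cells/well) in MEM with 10% FBS at 37°C. Test compound (40 μg/ml in OptiMEM) went apical or basolateral. Inhibitor went to both sides, plus a P-gp blocker (5 μM). Sampling was every 30 min to 2 h, with half the donor refreshed each time. Wells leaking >1.5%/h were excluded. Analysis by HPLC.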

[4] = dose level of 100 mg/kg; cited from earlier work
[5] = cited from earlier work; remark: listed apart in the source
[6] = biological target: Mdr1a (P-gp) (Mus musculus, UniProt P21447); experiment: In vitro Transwell transport, LLC-PK1 parent versus Mdr1a transduced subline; assay type: in vitro ADME, murine; settings: temozolomide 40 μg/ml; LLC-PK1 vs LLC-Mdr1a
Mdr1a (P-gp), sequence (P21447 whole entry): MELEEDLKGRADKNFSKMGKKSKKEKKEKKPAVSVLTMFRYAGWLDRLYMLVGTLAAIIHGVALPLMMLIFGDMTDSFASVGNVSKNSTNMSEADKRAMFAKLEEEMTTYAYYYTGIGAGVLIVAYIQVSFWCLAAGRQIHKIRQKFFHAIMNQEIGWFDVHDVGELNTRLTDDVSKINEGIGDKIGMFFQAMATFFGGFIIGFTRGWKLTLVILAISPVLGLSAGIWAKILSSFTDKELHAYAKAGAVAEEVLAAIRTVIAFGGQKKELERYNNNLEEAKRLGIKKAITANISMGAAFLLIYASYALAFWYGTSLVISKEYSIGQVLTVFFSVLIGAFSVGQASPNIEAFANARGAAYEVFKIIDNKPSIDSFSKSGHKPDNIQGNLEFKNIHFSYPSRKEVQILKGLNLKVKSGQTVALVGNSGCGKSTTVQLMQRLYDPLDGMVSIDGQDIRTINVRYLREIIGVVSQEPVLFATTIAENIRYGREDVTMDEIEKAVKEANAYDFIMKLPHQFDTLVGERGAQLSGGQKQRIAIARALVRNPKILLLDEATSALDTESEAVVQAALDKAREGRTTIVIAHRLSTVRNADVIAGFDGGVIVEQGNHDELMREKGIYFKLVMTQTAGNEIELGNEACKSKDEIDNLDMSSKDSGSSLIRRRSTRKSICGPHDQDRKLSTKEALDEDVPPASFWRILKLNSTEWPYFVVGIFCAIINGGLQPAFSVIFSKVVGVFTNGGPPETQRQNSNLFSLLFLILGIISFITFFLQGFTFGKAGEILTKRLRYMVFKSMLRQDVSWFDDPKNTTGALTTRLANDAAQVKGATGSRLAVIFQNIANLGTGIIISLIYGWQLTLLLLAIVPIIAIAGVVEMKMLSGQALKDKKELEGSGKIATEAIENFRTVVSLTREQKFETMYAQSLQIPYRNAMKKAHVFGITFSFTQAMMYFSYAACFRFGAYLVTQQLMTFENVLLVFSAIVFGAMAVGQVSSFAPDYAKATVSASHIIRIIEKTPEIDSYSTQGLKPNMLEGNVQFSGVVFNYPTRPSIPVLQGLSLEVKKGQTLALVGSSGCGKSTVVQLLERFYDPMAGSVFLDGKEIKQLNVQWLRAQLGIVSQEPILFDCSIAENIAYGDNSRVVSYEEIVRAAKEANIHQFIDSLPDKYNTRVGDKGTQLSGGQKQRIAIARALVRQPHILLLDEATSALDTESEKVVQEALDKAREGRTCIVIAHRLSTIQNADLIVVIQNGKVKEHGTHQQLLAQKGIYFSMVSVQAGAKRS

[7] = Stability in culture medium at 37°C; assay type: physicochemical
[8] = Recovery in acceptor compartment of Transwell; assay type: in vitro ADME; settings: after 30 minutes; transport medium pH 7.4
[9] = assay type: in vivo, FVB mice; settings: for AUC 0–7 h, brain: mean ± SE, n ≥ 7
Outline: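 Male FVB mice (WT, Abcg2^−/−, Abcb1a/b^−/−, Abcb1a/b;Abcg2^−/−; 8–15 weeks) got 50 mg/kg i.v. via tail vein. Groups of […] were sampled at 15 min, 1, 2, 4, 7 h by cardiac puncture (K-EDTA plasma, acidified with 1 M HCl). Brains were homogenized in pH 2 phosphate/1% BSA. Extracts (ethyl acetate) were run on HPLC in duplicate. AUC0–7h by linear trapezoidal rule; brain-to-plasma ratio per animal; two-way ANOVA with Bonferroni.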

[10] = Plasma pharmacokinetics of oral temozolomide; assay type: in vivo, mice; settings: 100 mg/kg oral; WT n = 18, Abcb1a/b;Abcg2^−/− n = 19
[11] = system: intracranial Mel57-luc tumors; experiment: Intracranial Mel57-luc tumor efficacy study; assay type: in vivo, FVB nude mice; settings: oral 100 mg/kg/day × 5
Outline: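 WT or Abcb1a/b;Abcg2^−/− FVB nude mice received Mel57-luc cells (100,000 cells/2 μl) stereotactically 2 mm lateral, 1 mm anterior to bregma, 3 mm deep. Tumor load was set by bioluminescence before stratification to oral test compound 100 mg/kg/day for 5 days, untreated control, or combination with oral inhibitor 20–30 min earlier. Repeated imaging was expressed relative to the first measurement and log-transformed.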

[12] = system: GSC457 glioblastoma cells; experiment: Orthotopic GSC457 glioblastoma efficacy study; assay type: in vivo, murine; settings: oral 100 mg/kg/day × 7
[13] = C57BL × DBA/2 F1 mice; cited from earlier work
[14] = cited from earlier work; remark: listed apart in the source
[15] = Abcb1a/b^−/− mice, 50 mg/kg i.v.

Compound: CC(=O)c1c(C)c2cnc(Nc3ccc(N4CCNCC4)cn3)nc2n(C2CCCC2)c1=O [palbociclib]
higher brain penetration in Abcb1a/b^−/− compared to WT controls [1]: approximately 15 fold

Compound: Cc1ccc(NC(=O)c2ccc(CN3CCN(C)CC3)cc2)cc1Nc1nccc(-c2cccnc2)n1 [imatinib]
oral bioavailability [2]: > 90%
brain penetration ([1]; significantly enhanced in Abcb1a/b;Abcg2^−/− mice): poor

Compound: CC(=O)O[C@H]1C(=O)[C@@]2(C)[C@H]([C@H](OC(=O)c3ccccc3)[C@]3(O)C[C@H](OC(=O)[C@H](O)[C@@H](NC(=O)c4ccccc4)c4ccccc4)C(C)=C1C3(C)C)[C@]1(OC(C)=O)CO[C@@H]1C[C@@H]2O [paclitaxel]
higher brain penetration in Abcb1a/b^−/− compared to WT controls [1]: 5 fold

Compound: Cn1nnc2c(C(N)=O)ncn2c1=O [temozolomide]
transport by P-gp [6]: very limited, if any, evidence for transport by P-gp
transport by Bcrp1 ([3]; temozolomide 40 μg/ml, MDCKII vs MDCKII-Bcrp1, zosuquidar 5 μM present): clear vectorial transport by Bcrp1
half-life [7]: ~30 min
fraction of the donor concentration recovered in the acceptor compartment [8]: at least 5%
increase of brain accumulation compared to WT mice ([9]; Abcb1a/b;Abcg2^−/− mice, 50 mg/kg i.v., P < .001): 50%
AUC 0–7 h, brain ([9]; Abcb1a/b;Abcg2^−/− mice, 50 mg/kg i.v.): 57.09 ± 1.32**^/# μg/g.h
increase of brain accumulation compared to WT mice [9, 15]: about 20%
AUC 0–7 h, brain [9, 15]: 44.51 ± 1.56 µg·h/g
increase of brain accumulation compared to WT mice ([9]; Abcg2^−/− mice, 50 mg/kg i.v.): 20%
AUC 0–7 h, brain ([9]; Abcg2^−/− mice, 50 mg/kg i.v.): 44.78 ± 1.88 µg·h/g
AUC 0–7 h, brain ([9]; WT mice, 50 mg/kg i.v.): 36.81 ± 1.11 µg·h/g
increase of brain penetration compared to wild-type controls ([9]; combined deletion of Abcb1a/b and Abcg2, P < .001): 1.5 fold
effect of absence of drug transporters on plasma clearance ([9]; knockout vs WT mice, 50 mg/kg i.v.): did not affect the plasma clearance
plasma AUC in Abcb1a/b;Abcg2^−/− versus WT mice [10]: not significantly different
antitumor efficacy against intracranial Mel57 tumors, relative to WT mice ([11]; Abcb1a/b;Abcg2^−/− mice): significantly higher
antitumor efficacy against intracranial Mel57 tumors ([11]; WT mice): modest efficacy
tumor growth and survival, Abcb1a/b;Abcg2^−/− compared to WT mice [12]: significantly slower tumor growth and longer survival
oral bioavailability [13]: almost complete
main dose-limiting toxicity [14]: bone marrow toxicity

Now from value to molecule, other results behind:

effect on Bcrp1-mediated transport of temozolomide ([3]; inhibitor 10 μM in the medium): almost completely abrogated
Compound: C#Cc1cccc(Nc2ncnc3cc(OCCOC)c(OCCOC)cc23)c1 [erlotinib]

effect on Bcrp1-mediated transport of temozolomide ([3]; inhibitor 10 μM in the medium): almost completely abrogated
Compound: COc1cc2ncnc(Nc3ccc(F)c(Cl)c3)c2cc1OCCCN1CCOCC1 [gefitinib]
plasma levels [4]: about 10 μM
plasma levels achievable in patients relative to the level after 100 mg/kg [5]: about 10 fold lower

effect on Bcrp1-mediated transport of temozolomide ([3]; inhibitor 5 μM in the medium): almost completely abrogated
Compound: COc1cc2c(cc1OC)CN(CCc1ccc(NC(=O)c3cccc4c(=O)c5cccc(OC)c5[nH]c34)cc1)CC2 [elacridar]

effect on Bcrp1-mediated transport of temozolomide ([3]; inhibitor 50 μM in the medium): not sufficient
Compound: CO[C@@H]1[C@@H](OC(N)=O)[C@@H](O)[C@H](Oc2ccc3c(O)c(NC(=O)c4ccc(O)c(CC=C(C)C)c4)c(=O)oc3c2C)OC1(C)C [novobiocin]
